Screening data (PubChem)
MEKK3 PB1 HTS: modulators of MEKK3-MEK5 PB1 binding, primary screen, biochemical, wildtype MEKK3, multiplex bead flow cytometry, Alexa488-MEK5. Mitogen-activated protein kinase kinase kinase 3 (Homo sapiens), Q99759. 290,000 tested, 1.4% active. binding response (% of control), % at 10 µM. bead-based flow cytometry, Alexa488-MEK5 binding to MEKK3; actives lie on both sides; 0 = blocked by unlabeled MEK5, 100 = vehicle;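 active means binding response more than 3 SD above or below the average of its plate-row segment, actives on both sides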;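 further: Alexa488 bead fluorescence after subtracting the streptavidin-only scavenger bead signal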
MEKK2mut PB1 HTS: MEK5 binding signal on mutant MEKK2 PB1, primary screen, biochemical, multiplex bead flow cytometry, Alexa488-MEK5; 290,000 tested, 0.35% active; Alexa488-MEK5 binding to MEKK2 mutant; percent response, % at 10 µM; AID 1530, 2009; in the data active means percent response above about 24%, passing the limit was not always enough
PREPL inhibitor: PREPL enzyme inhibitors, primary screen, biochemical, fluorescence polarization | 320,000 tested, 0.68% active | recombinant PREPL, fluorescence polarization activity-based probe | Prolyl endopeptidase-like (Homo sapiens), Q4J6C6 | inhibition, % at 5.96 µM; in the data active means inhibition above about 43%;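 further: 0% = enzyme with DMSO and 100% = wells lacking enzyme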
UBC13 inh: UBC13 polyubiquitin chain formation inhibitors, primary screen, biochemical, TR-FRET, uHTS. AID 485273, 2010. inhibition, % at 20 µM. 330,000 tested, 0.47% active. Ubiquitin-conjugating enzyme E2 N (Homo sapiens), P61088; in the data active means inhibition above about 45%, passing the limit was not always enough
MEKK2wt PB1 HTS: modulators of MEK5 binding to wildtype MEKK2, primary screen, biochemical, multiplex bead flow cytometry, Alexa488-MEK5. Alexa488-MEK5 binding to MEKK2 WT; actives lie on both sides. binding response (% of control), % at 10 µM. 290,000 tested, 1.1% active. AID 1531, 2009; in the data active means binding response below about 67% or above about 130%
Apaf-1 inh: inhibitors of human Apaf-1 apoptosome, primary screen, biochemical, DEVD-Rh110 fluorescence, uHTS | Apoptotic protease-activating factor 1 (Homo sapiens), O14727 | reconstituted apoptosome caspase-3 activity | inhibition, % at 20 µM | 330,000 tested, 0.71% active; active means inhibition of at least 40% at 20 µM;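 further: plate controls were DMSO wells for no effect and DEVD-CHO caspase inhibitor wells for full effect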
Target sequence (O14727 whole entry, looked up): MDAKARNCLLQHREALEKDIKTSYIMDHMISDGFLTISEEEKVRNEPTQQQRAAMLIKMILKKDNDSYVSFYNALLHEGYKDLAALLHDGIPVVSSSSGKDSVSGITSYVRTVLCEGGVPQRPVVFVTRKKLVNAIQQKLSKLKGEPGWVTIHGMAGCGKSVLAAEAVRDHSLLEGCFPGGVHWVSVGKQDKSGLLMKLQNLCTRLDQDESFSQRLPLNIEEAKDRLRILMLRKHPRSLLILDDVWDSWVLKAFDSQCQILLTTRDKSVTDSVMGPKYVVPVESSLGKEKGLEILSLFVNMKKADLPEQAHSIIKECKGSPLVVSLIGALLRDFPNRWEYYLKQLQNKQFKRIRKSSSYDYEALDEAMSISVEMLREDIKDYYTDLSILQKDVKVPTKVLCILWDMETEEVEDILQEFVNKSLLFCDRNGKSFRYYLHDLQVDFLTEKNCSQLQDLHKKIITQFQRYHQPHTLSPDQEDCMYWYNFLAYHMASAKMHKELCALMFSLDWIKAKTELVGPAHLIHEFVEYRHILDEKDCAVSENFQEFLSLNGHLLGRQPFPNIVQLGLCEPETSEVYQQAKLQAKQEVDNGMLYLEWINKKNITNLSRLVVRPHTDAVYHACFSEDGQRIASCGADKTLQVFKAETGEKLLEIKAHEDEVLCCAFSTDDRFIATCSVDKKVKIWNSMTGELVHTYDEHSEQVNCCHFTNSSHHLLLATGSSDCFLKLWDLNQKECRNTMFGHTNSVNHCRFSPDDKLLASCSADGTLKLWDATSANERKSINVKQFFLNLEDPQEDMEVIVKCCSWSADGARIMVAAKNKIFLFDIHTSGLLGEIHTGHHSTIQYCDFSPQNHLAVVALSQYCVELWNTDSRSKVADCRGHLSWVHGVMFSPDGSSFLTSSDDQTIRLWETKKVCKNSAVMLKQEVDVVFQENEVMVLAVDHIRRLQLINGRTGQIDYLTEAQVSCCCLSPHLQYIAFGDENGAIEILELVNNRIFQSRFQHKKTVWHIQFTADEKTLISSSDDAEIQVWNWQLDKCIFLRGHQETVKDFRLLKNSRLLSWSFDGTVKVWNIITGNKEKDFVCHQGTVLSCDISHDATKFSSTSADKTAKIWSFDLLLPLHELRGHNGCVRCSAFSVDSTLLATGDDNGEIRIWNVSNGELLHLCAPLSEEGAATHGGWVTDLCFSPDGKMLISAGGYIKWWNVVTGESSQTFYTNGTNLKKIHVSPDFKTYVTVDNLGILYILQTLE
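Medium: Hepes buffer, pH 7.5 / System: biochemical Apaf-1 apoptosome reconstitution / Measured by: Rh110 fluorescence, excitation 480 nm, emission 540 nm / Times: compound with Apaf-1, dATP, procaspase-3 30 min, then 50 min reaction, room temperature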
MEKK2wt confirm: modulators of MEK5 binding to wildtype MEKK2, confirmation, biochemical, single concentration, multiplex bead flow cytometry. shares compounds with MEKK3 PB1 HTS. Alexa488-MEK5 binding to MEKK2 WT; actives lie on both sides. binding response (% of control), % at 10 µM. 5,900 tested, 2.4% active; in the data active means binding response below about 16% or above about 210%; inactive means in between
MEKK2mut-MEK5: mutant MEKK2 PB1-MEK5 binding signal retest – biochemical, single concentration, multiplex bead flow cytometry, confirmation; shares compounds with MEKK3 PB1 HTS; Alexa488-MEK5 binding to MEKK2 mutant; percent response, % at 10 µM; 5,900 tested, 2% active; in the data active means percent response mostly above about 71%, no sharp cut-off; inactive means mostly below about 38%;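 further: higher means compound restores mutant binding toward wildtype level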
MEKK3 confirm: MEKK3 wild-type PB1 binding to MEK5, inhibitors, confirmation, biochemical, bead multiplex flow cytometry, single concentration, wildtype; 5,900 tested, 1.8% active; shares compounds with MEKK3 PB1 HTS; Alexa488-MEK5 binding to MEKK3; active compounds read low; AID 1894, 2009; binding response (% of control), % at 10 µM;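 active means binding response below 72% of control, or above a set upper limit, though filed actives all read lower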;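 further: 100% = DMSO only wells and 0% = binding blocked by excess unlabeled MEK5; lower values mean stronger disruption of MEK5 binding to MEKK3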
Active calls of the source: *; / = no result given; [ ] = dose if it differs, or a comment. This is a sample that favours compounds with a hit; in the whole collection about 3.1% have one here.

SMILES	MEKK3 PB1 HTS	MEKK2mut PB1 HTS	PREPL inhibitor	UBC13 inh	MEKK2wt PB1 HTS	Apaf-1 inh	MEKK2wt confirm	MEKK2mut-MEK5	MEKK3 confirm
CC(NCCC(c1ccccc1)c1ccccc1)c1ccccc1 (centres undefined)	99.0	12.0	-32.8	37.9	145.0*	26.9	130.0	13.0	104.0
CCCCN(CC)CCCNC(=O)c1cc2c(-c3ccc(OC)c(OC)c3)nn(C)c2s1	108.0	23.0	33.9	30.3	135.0*	1.8	107.0	13.0	102.0
Cc1ccc(NC(=O)CN2C(=O)N/C(=C/c3ccc(C)s3)C2=O)cc1	129.0*	1.0	-7.4	-13.7	104.0	-10.6	98.0	0.0	103.0
CC(C)NC(=O)CSc1ccccc1C(=O)N1CCN(S(=O)(=O)Cc2ccccc2)CC1	/	/	/	-2.5	/	-0.3	/	/	/
O=C(CN1C(=O)c2cccc3cccc1c23)Nc1ccc(S(=O)(=O)N2CCOCC2)cc1	80.0	4.0	-14.0	-2.0	95.0	12.0	/	/	/
O=C(COC(=O)c1ccccc1)Nc1ccccc1Br	46.0*[inhibitor]	-16.0	2.1	7.3	54.0*[inhibitor]	0.8	41.0	-29.0	85.0
CC(C)NC(=O)C1CC=CCC1C(=O)O (centres undefined)	134.0*	0.0	-4.2	4.1	107.0	-13.3	101.0	9.0	103.0
COc1ccc(OC)c(N2Cc3cc(C)c(C)cc3C2)c1	8.0*[inhibitor]	-27.0	4.4	-32.8	10.0*[inhibitor]	-5.2	91.0	-5.0	98.0
COc1ccc(C)cc1NC(=O)c1ccc(NS(=O)(=O)c2cccc3cccnc23)cc1	131.0*	26.0	-5.6	-6.3	111.0	0.3	97.0	-1.0	102.0
O=C(CN1CCCc2ccccc21)NCCc1ccc(F)cc1	45.0*[inhibitor]	-20.0	1.8	17.7	52.0	-9.6	96.0	-2.0	102.0
COc1ccc(C(=O)Nn2c(SCC(=O)NC3CCCCC3)nc3ccccc3c2=O)cc1	97.0	-1.0	13.4	31.0	94.0	21.4	/	/	/
Cc1cc(C)n2nc(CC#N)c(C#N)c2n1	86.0	-1.0	18.1	10.2	92.0	-4.5	/	/	/
CCN(CC(=O)Nc1ccc(NC(C)=O)cc1)C(=O)C1(c2ccccc2)CC1	/	/	-7.4	-0.5	/	-12.9	/	/	/
CC(C)(C)c1cnnn1-c1ccc(NC(=O)c2ccc(Br)o2)cc1	1.0*[inhibitor]	-41.0	10.8	-2.2	0.0*[inhibitor]	-7.2	102.0	-1.0	104.0
Cc1ccc(NC(=S)N(CCN2CCCCC2)Cc2ccco2)cc1	91.0	-3.0	8.5	9.4	96.0	1.0	/	/	/
O=c1c(Cl)c(N2CCN(c3ccc(F)cc3)CC2)cnn1C12CC3CC(CC(C3)C1)C2	148.0*	0.0	38.6	0.7	100.0	29.0	119.0	18.0	110.0
O=C(N/N=C/c1cccc(OC(=O)N2CCOCC2)c1)c1cccs1	155.0*	0.0	-5.2	-5.6	107.0	1.7	103.0	0.0	107.0
COc1ccc(C(CCNCc2ccc(N(C)C)cc2)C(C)C)cc1 (centres undefined)	103.0	19.0	-15.8	8.1	124.0	19.9	/	/	/
Cc1ccccc1C(=O)OC(C)CN1CCN(C)CC1 (centres undefined)	97.0	-4.0	6.0	18.5	102.0	-9.5	/	/	/
O=C(CC1C(=O)NCCN1CC1CCCCC1)NCCc1ccc(F)cc1 (centres undefined)	112.0	-3.0	27.9	13.4	139.0*	15.2	138.0	57.0	108.0
Cc1cc(C)c(S(=O)(=O)NCc2nc3nc(C)cc(C)n3n2)c(C)c1	103.0	4.0	2.2	-9.6	105.0	1.7	/	/	/
CC1(C)CC(=O)C(C(c2cccc([N+](=O)[O-])c2)C2C(=O)CC(C)(C)CC2=O)C(=O)C1	95.0	-1.0	-0.5	7.0	99.0	2.8	/	/	/
O=C(CCCCCCC(=O)NCc1ccccc1)NCc1ccccc1	109.0	11.0	-11.4	4.8	108.0	3.0	/	/	/
CCc1nc2nc(C)cc(Nc3cccc(C(F)(F)F)c3)n2n1	98.0	-5.0	4.6	3.7	99.0	-6.7	/	/	/
Cc1cc(C)nc(SCC(=O)NC(=O)c2ccccc2O)n1	/	/	24.8	13.7	/	-0.7	/	/	/
SMILES	MEKK3 PB1 HTS	MEKK2mut PB1 HTS	PREPL inhibitor	UBC13 inh	MEKK2wt PB1 HTS	Apaf-1 inh	MEKK2wt confirm	MEKK2mut-MEK5	MEKK3 confirm
COC(=O)Cn1c(=NC(=O)c2cc(OC)cc(OC)c2)sc2cc(OC)ccc21	130.0*	0.0	-10.2	22.9	103.0	0.9	99.0	-10.0	105.0
CCNC(=S)N(CCc1c(C)[nH]c2ccc(F)cc12)Cc1cccnc1	107.0	35.0*	-4.8	11.1	133.0	17.9	121.0	12.0	103.0
COc1cc(Cl)ccc1S(=O)(=O)n1nc(C)cc1C	95.0	0.0	16.6	4.5	95.0	-6.3	/	/	/
Cc1ccc2cccc(S(=O)(=O)NC3CCS(=O)(=O)C3)c2n1 (centres undefined)	2.0*[inhibitor]	-26.0	23.1	-8.0	-1.0*[inhibitor]	-9.2	107.0	9.0	110.0
Cc1ccc(N(CC(=O)NC2CCCCC2)S(=O)(=O)c2c(C)noc2C)cc1	100.0	4.0	18.9	0.4	98.0	11.6	/	/	/
CC(C)CN1CCNC(=O)C1CC(=O)NCCc1ccc(C(F)(F)F)cc1 (centres undefined)	104.0	36.0	5.5	4.0	160.0*	5.7	113.0	5.0	102.0
CN1C(=O)c2ccc(C(=O)Nc3cccnc3)cc2C1=O	105.0	1.0	/	0.8	106.0	-4.4	/	/	/
COc1ccc(Cn2c(-c3ccc(OC)cc3)nc3c(c(=O)c4ccccc4n3C)c2=O)cc1	102.0	11.0	-16.0	9.6	94.0	27.9	/	/	/
